Only some compounds are listed: those with a hit (about 1.8% of all), similar ones and a draw of the others.
Dynein transport: inhibitors of GR-EGFP nuclear translocation, primary screen, dynein cargo transport inhibitor project, imaging, high-content, 3617.4 mouse cells | test concentration mostly 20 µM; stimulated with dexamethasone, 1 µM; stronger effect = lower value | actives 0.47% (n = 220,000) | AID 1381, 2008 | z-score, hits read low;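 active means plate z-score of nuclear minus cytoplasmic receptor signal below a set negative limit, without overly bright fluorescence or cell loss, cut at about -3.5 in these data, passing the limit was not always enough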;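 further: z-score of nuclear minus cytoplasmic ring GR-EGFP intensity difference per well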
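medium = tetracycline-free induction medium containing charcoal-stripped FBS | also added = 1.0 µM final dexamethasone stimulus | schedule = 48 h induction, 1 h compound, 30 min dex at 37 °C | technique = fixed, Hoechst-stained cells imaged at 10x for EGFP | measure = GR-EGFP nuclear translocation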
L929 necroptosis: inhibitors of zVAD-triggered necroptosis, primary screen, L929 cells; viability rescue, % at 10 µM; L929 zVAD necroptosis rescue, ATP luminescence, 24 h; with zVAD 60 µM; actives 0.38% (n = 220,000);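 active means activation, scaled between plate controls, above about 75%, limit read from the data; inactive means activation under that limit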;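 further: 0% = zVAD with DMSO and 100% = DMSO alone without zVAD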
Autophagy mod: autophagy modulators in MEF cells, primary screen, imaging, high-content, MEF GFP-LC3 | MEF GFP-LC3 puncta imaging; test concentration mostly 10 µM | calls only at 10 µM (by protocol) | actives 0.98% (n = 190,000) | AID 463193, 2010;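 active means percentage of spot-positive cells more than 3 SD above its plate mean, without a fluorescence outlier flag or 80% toxicity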;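 further: spot-positive cell cutoff set from DMSO-treated cells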
TNF death inh: inhibitors of TNF-alpha triggered necroptosis, primary screen, cell-based, Jurkat FADD-/-, single concentration; AID 463075, 2010; Jurkat FADD-/- TNF necroptosis rescue, ATP luminescence, 24 h; 0 = TNF only, 100 = no-TNF cells; actives 0.068% (n = 220,000); activation (protection from cell death), % at 10 µM;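 active means activation, meaning protection from cell death, of at least 50% relative to plate controls; inactive means activation below 50%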;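 further: necroptosis triggered by 40 ng/mL TNF-alpha added together with compound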
MDM2 E3 inh: MDM2-luciferase reporter signal enhancers, primary screen, MDM2 E3 ligase inhibitor project, cell-based, luminescence, 1536-well; E3 ubiquitin-protein ligase Mdm2 (Homo sapiens), Q00987; cell-based MDM2 ubiquitination luciferase reporter, 2 h; 0 = plate control, 100 = twice control, blank-subtracted; signal enhancement, % at 5 µM; actives 0.11% (n = 210,000);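 active means signal enhancement of 30% or more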;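 further: luminescence tracks abundance of the self-degrading MDM2-luciferase fusion protein; higher signal means inhibition of MDM2 E3 ligase activity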
Target sequence (Q00987 whole entry, looked up, the tested form may be a part): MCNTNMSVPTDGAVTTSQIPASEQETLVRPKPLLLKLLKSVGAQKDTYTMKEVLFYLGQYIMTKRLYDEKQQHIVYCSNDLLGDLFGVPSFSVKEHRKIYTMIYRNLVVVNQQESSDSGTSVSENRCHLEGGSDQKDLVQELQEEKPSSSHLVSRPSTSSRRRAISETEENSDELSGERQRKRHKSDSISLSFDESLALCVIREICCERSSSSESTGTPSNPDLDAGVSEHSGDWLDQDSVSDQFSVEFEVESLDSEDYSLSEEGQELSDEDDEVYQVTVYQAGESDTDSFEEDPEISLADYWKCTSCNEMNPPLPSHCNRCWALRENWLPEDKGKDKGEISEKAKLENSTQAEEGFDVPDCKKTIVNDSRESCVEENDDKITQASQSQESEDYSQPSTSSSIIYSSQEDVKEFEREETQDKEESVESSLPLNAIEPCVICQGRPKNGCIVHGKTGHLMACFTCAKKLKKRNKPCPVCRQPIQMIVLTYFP
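Test system: mammalian cells stably expressing self-ubiquitinating, self-degrading MDM2 E3–luciferase fusion; Amount: 2000 cells in each well; Medium: DMEM; Schedule: 4 h settle plus 2 h compound, 37 °C; Technique: SteadyLite luciferase luminescence after 15 min room-temperature reagent incubation; Benchmarks: plate control and blank wells.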
* = called active by the depositor; i = inactive; · = not tested or not shown; + = active, no number.

SMILES	Dynein transport	L929 necroptosis	Autophagy mod	TNF death inh	MDM2 E3 inh
CCOC(=O)c1ccc(/C=C2/C=C(c3ccccc3)N(c3ccc(Cl)c(C(=O)O)c3)C2=O)cc1	-1.7	1	i	-7	-11
O=c1ccn(CCCBr)c(=O)[nH]1	-0.29	0	·	0	-8
Cc1ccc(S(=O)(=O)CCNC(=O)Cc2ccc(Cl)cc2)cc1	-0.33	1	i	0	-6
CC1CCN(Cc2c(O)ccc3c(=O)c(-c4nc5ccccc5s4)c(N)oc23)CC1	0.57	64	+	2	-18
CN1CCN(S(=O)(=O)c2cccc(C(=O)NCc3ccc(Cl)cc3)c2)CC1	1.6	0	i	0	-8
CCCCNC(=O)Nc1nc2ccccc2s1	-0.39	57	i	7	-13
Cc1nn(Cc2ccccc2)c(N)c1C#N	-0.066	1	i	54*	-22
O=C1Nc2ccccc2Oc2cc([N+](=O)[O-])cc(Oc3ccccc3)c21	1.8	0	+	-6	4
CCOc1ccc(NC(=O)c2cn(CC(C)C)c(=O)c3c2c2ccccc2n3C)cc1	0.49	0	+	1	-16
COc1ccc(C2=CC(=O)C=CC2=O)cc1	-6.3*	-1	·	-21	·
O=c1oc2ccccc2cc1-c1csc(Nc2nc3ccc(F)cc3s2)n1	-0.13	0	i	1	-13
CC(C(=O)Nc1ccc2c(c1)OCCO2)N(C)Cc1c(F)cccc1Cl (stereo unspecified)	-0.93	0	+	0	2
CC(=O)OC(C(=O)NC1CCCCC1)c1ccc(Cl)c(Cl)c1 (stereo unspecified)	0.47	3	i	70*	-14
c1ccc(CN=C2NN=C(c3ccccc3)CS2)cc1	0.28	2	i	16	-10
O=C(/C=C/c1cccs1)c1cc(Br)ccc1OC(=O)N1CCOCC1	-4.9*	·	i	-9	-3
COc1cc(/C=N/NC(=O)c2sc3nc(C)cc(C)c3c2N)ccc1O	-1.2	65	·	-17	-1
C=C(C)CSc1nnc2n(Cc3ccccc3)c(=O)c3c4c(sc3n12)CCC4	0.88	2	i	51*	-5
Cc1ccc(-c2cc(C(=O)Nc3cccnc3)c3ccccc3n2)o1	-4.4*	1	i	-4	-7
Cc1ccccc1OCc1nc(-c2ccc(NC(=O)c3ccc4c(c3)OCO4)cc2)no1	-1	1	+	-1	-36
Cc1cccc(/C=N/Nc2cc(N3CCOCC3)nc(N3CCOCC3)n2)c1	-0.17	-2	+	14	-7
COc1cc2nc(NCCCN3CCN(C)CC3)n3nc(-c4ccccc4)nc3c2cc1OC	-0.07	-3	+	-14	-34
COc1ccc(NC(=S)NNC(=O)c2cccnc2)cc1OC	-0.12	0	i	0	-16
COc1ccc(C(=O)N[C@H](C(=O)NCc2cccs2)C(C)C)cc1	1.8	1	i	0	2
CCOc1ccccc1CNC(=O)CCCc1cn(C)c2ccccc12	0.62	·	+	1	·
COc1ccc(C2CC(=O)C3=C(C2)NC(C)=C(C#N)C3c2ccc(N(C)C)cc2)cc1 (stereo unspecified)	-0.64	-1	+	2	1
CC(C)CC1NC(=O)N(CC(=O)NC2CCCc3ccccc32)C1=O (stereo unspecified)	0.46	1	i	-1	-4
CCN(CC)c1ccc(N=Cc2ccc(N(CC)CC)cc2O)cc1	-0.66	0	i	3	-7
CC(C)n1c(O)c(N=Nc2ccc(Cl)nn2)c2ccccc21	-0.99	0	+	0	-12
CCN(CC)c1cc(C)c2cc(NC(=O)c3cccs3)ccc2n1	-0.41	30	+	5	0
